Measurements taken from ChEMBL document CHEMBL1123634, “Design, synthesis, and testing of potential antisickling agents. 10. (2,2-Dimethylchroman-6-yl)alkanoic acids” (1987).

Columns and labels:
Format in all cases: functional
Homo sapiens [1] = organism: Homo sapiens; experiment: Antigelling activity expressed as ratio of soluble sickle hemoglobin (HbS) of compound (g/dL) and that of control at 10 mM concentration
How it was run: (§1)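 Hofrichter-type solubility assay: HbS (final around 24 g/100 mL) incubated with drug at 5, 10, 20 and 40 mM, dithionite as deoxygenant. Drugs taken up as sodium salts (2 equiv NaHCO3) in 0.15 M phosphate buffer pH 7.4, 0.18 M stock, some with N-methylpiperazine added for solubility. Each spin run includes a no-drug dHbS control and a 40 mM phenylalanine control. Ratio is soluble HbS with drug (g/dL) over soluble HbS control (g/dL). Values are averages of duplicate runs.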

Homo sapiens [2] = organism: Homo sapiens; experiment: Antigelling activity expressed as ratio of soluble sickle hemoglobin (HbS) of compound (g/dL) and that of control at 20 mM concentration.; how it was run: as §1
Homo sapiens [3] = organism: Homo sapiens; experiment: Antigelling activity expressed as ratio of soluble sickle hemoglobin (HbS) of compound (g/dL) and that of control at 40 mM concentration; how it was run: as §1
Homo sapiens [4] = organism: Homo sapiens; experiment: Antigelling activity expressed as ratio of soluble sickle hemoglobin (HbS) of compound (g/dL) and that of control at 5 mM concentration.; how it was run: as §1
Homo sapiens [5] = organism: Homo sapiens; experiment: Antigelling activity expressed as ratio of soluble sickle hemoglobin (HbS) of compound (g/dL) and that of control at 20 mM concentration; how it was run: as §1
Homo sapiens [6] = organism: Homo sapiens; experiment: Antigelling activity expressed as ratio of soluble sickle hemoglobin (HbS) of compound (g/dL) and that of control at 5 mM concentration; how it was run: as §1
Homo sapiens [7] = organism: Homo sapiens; experiment: Antigelling activity expressed as ratio of soluble sickle hemoglobin (HbS) of compound (g/dL) and that of control at 40 mM concentration.; how it was run: as §1
Homo sapiens [8] = organism: Homo sapiens; experiment: Antigelling activity expressed as ratio of soluble sickle hemoglobin (HbS) of compound (g/dL) and that of control at 10 mM concentration.; how it was run: as §1

| SMILES | Activity (Homo sapiens [1]) | Activity (Homo sapiens [2]) | Activity (Homo sapiens [3]) | Activity (Homo sapiens [4]) | Activity (Homo sapiens [5]) | Activity (Homo sapiens [6]) | Activity (Homo sapiens [7]) | Activity (Homo sapiens [8]) |
| --- | --- | --- | --- | --- | --- | --- | --- | --- |
| CC(=O)OC(C/C(C)=C/C(=O)O)c1ccc2c(c1)CCC(C)(C)O2 (configuration not stated) | 1.03 | 1.085 | 1.188 | 1.01 | – | – | – | – |
| CC1(C)CCc2cc(CCCC(=O)O)ccc2O1 | 1.086 | – | 1.299 | – | 1.144 | 1.052 | – | – |
| CC1(C)CCc2cc(CCC(=O)O)ccc2O1 | 1.077 | – | 1.297 | 1.045 | 1.164 | – | – | – |
| CC(C(=O)O)c1ccc2c(c1)CCC(C)(C)O2 (configuration not stated) | 1.028 | – | 1.21 | 1.011 | 1.095 | – | – | – |
| CC1(C)CCc2cc(C(=O)O)ccc2O1 | 1.043 | – | – | – | 1.108 | 1.044 | 1.226 | – |
| CC(C)(Oc1ccc(Cl)cc1)C(=O)O [CLOFIBRIC ACID] | 1.064 | – | – | 1.018 | 1.155 | – | 1.302 | – |
| Cc1ccc(C)c(OCCCC(C)(C)C(=O)O)c1 [GEMFIBROZIL] | – | – | 1.234 | – | 1.117 | 1.04 | – | 1.073 |
| N[C@@H](Cc1ccccc1)C(=O)O [PHENYLALANINE] | – | 1.093 | 1.178 | – | – | 1.036 | – | 1.048 |
